# Results taken from PubChem BioAssay AID652011 (Sanford-Burnham Center for Chemical Genomics, 2013).
# Where “and” joins values, the source holds several entries; their conditions need not be identical. Equal entries are not always repeated.
# Biological target: Hypoxia-inducible factor 1-alpha (Homo sapiens) (UniProt Q16665)
# Test: HIF reporter inhibition across pancreatic and renal lines – cell-based, luminescence, MIAPaCa-2, 786-0, panel, SAR follow-up (AID 652011)
# Details: MIAPaCa-2/PANC HIF reporter, luciferase luminescence, desferoxamine, overnight, HIF1a, run 1; at 99 µM (top of the series)
# Procedure, shortened: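 Probe or stimulus: desferoxamine stimulus / Schedule: overnight compound incubation at 37 °C, 10 min reagent / Dosing: compounds from 10 mM and 0.3125 mM stocks, 1% DMSO final / Signal: luciferase luminescence with One-Glo reagent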
# Sequence of Hypoxia-inducible factor 1-alpha (Homo sapiens) (Q16665 whole entry, looked up): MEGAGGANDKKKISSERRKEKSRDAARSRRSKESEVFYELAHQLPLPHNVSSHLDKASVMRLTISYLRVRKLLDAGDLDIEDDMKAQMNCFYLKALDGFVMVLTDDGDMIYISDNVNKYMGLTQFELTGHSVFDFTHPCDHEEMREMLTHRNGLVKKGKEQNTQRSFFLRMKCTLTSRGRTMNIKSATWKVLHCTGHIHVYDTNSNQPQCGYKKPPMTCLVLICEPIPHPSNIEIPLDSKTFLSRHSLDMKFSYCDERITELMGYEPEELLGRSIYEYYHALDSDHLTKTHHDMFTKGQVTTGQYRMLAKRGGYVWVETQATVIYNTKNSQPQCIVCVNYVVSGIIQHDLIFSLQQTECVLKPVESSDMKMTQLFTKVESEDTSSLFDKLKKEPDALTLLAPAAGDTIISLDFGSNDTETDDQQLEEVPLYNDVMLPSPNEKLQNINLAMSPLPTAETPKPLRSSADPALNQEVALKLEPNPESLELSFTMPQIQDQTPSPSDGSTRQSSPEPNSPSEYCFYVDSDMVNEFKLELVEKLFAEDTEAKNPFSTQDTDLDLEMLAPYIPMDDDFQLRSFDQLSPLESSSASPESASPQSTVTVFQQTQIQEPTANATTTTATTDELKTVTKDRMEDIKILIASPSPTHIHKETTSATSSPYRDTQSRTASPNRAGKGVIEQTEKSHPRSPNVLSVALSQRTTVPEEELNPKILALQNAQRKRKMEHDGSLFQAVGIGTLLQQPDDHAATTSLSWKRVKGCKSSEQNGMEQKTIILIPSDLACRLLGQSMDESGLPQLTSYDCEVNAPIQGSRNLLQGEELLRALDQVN
row,SMILES,inhibition
1,CNC(=O)CCc1nc(-c2ccc(Cl)cc2)no1,-25.6%
2,CC(C)(C)c1ccc(-c2noc(CCC(=O)NC3CCC3)n2)cc1,31.6%
3,CCC(C)NC(=O)CCc1nc(-c2ccc(C(C)C)cc2)no1 (stereo not given),-41.9%
4,CNC(=O)CCc1nc(-c2ccc(OC)cc2)no1,-51.1%
5,CCCCc1ccc(-c2noc(CCC(=O)NCC)n2)cc1,-6.32%
6,CC(C)NC(=O)CCc1nc(-c2ccc(C(C)(C)C)cc2)no1,17.3%
7,COC(=O)CCc1nc(-c2ccc(C(C)(C)C)cc2)no1,92.2%
8,CC(C)(C)NC(=O)CCc1nc(-c2ccc(C(C)(C)C)cc2)no1,84.3%
9,CCC(C)NC(=O)CCc1nc(-c2ccccc2)no1 (stereo not given),-33.5%
10,CCc1ccc(-c2noc(CCC(=O)NC(C)(C)C)n2)cc1,-38.3%
11,CCNC(=O)CCc1nc(-c2cccc(F)c2)no1,-22%
12,CCNC(=O)CCc1nc(-c2ccccc2Cl)no1,-17.5%
13,CNC(=O)CCc1nc(-c2ccc(C)cc2)no1,8.42%
14,CCCCc1ccc(-c2noc(CCC(=O)NC3CC3)n2)cc1,2.18%
15,CCc1ccc(-c2noc(CCC(=O)NC3CC3)n2)cc1,-66.8%
16,CC(C)(C)c1ccc(-c2noc(CCC(=O)Nc3cccc([N+](=O)[O-])c3)n2)cc1,96.4%
17,CN(C)C(=O)CCc1nc(-c2ccc(C(C)(C)C)cc2)no1,-59.6% and -77.5%
18,CNC(=O)CCc1nc(-c2ccc(C(C)(C)C)cc2)no1,21.1%
19,CC(C)(C)c1ccc(-c2noc(CCC(=O)NC3CCCCC3)n2)cc1,41.6%
20,CC(C)c1ccc(-c2noc(CCC(=O)NC(C)(C)C)n2)cc1,-0.968%
